From ChEMBL document CHEMBL3804820, “2-hydroxyisoquinoline-1,3(2H,4H)-diones (HIDs) as human immunodeficiency virus type 1 integrase inhibitors: Influence of the alkylcarboxamide substitution of position 4” (Eur J Med Chem, 2016)

Experiments:
[1] = molecular target: T1, Human immunodeficiency virus type 1 integrase (Human immunodeficiency virus 1, UniProt Q7ZJM1); experiment: Inhibition of HIV1 integrase strand transfer activity using 5'[digoxigenin]-GACCCTTTTAGTCAGTGTGGAAAATCTCTAGCA-3' as substrate incubated for 1 hr by ELISA
T1 sequence (Q7ZJM1 whole entry): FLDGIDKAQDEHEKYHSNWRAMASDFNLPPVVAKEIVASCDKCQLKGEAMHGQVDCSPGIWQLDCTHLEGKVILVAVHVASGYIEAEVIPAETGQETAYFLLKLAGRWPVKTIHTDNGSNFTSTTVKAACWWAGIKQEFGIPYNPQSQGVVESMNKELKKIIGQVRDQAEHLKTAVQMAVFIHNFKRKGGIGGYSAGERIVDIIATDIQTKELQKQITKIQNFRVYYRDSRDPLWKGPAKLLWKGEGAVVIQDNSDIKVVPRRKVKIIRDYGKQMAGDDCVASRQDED
In short: (§1)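 ELISA with a 3'-biotin oligo and a 5'-digoxigenin partner oligo. Overall assay uses the full complementary oligo; strand transfer uses a precleaved oligo lacking the 3'-GT. Integrase at 160 nM final, annealed oligos 7 nM, in 10 mM MgCl2, 5 mM DTT, 20 mM HEPES pH 7.5, 0.5% PEG, 15% DMSO. Run 1 h at 37 °C, products denatured with NaOH, detected on avidin plates.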

[2] = system: Human immunodeficiency virus 1; experiment: Antiviral activity against HIV1 3B infected in human MT4 cells assessed as reduction in virus-induced cytopathic effect by MTT assay; format: functional, organism-based; conditions: Human immunodeficiency virus 1, 3B
In short: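 MT-4 cells infected with 100-300 CCID50 of HIV-1 IIIB, in the presence of 5-fold serial dilutions of compound. Cytopathic effect read by MTT reduction to formazan, measured spectrophotometrically. EC50 is the concentration giving 50% protection against virus-induced CPE.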

[3] = Therapeutic index, ratio of CC50 for human MT4 cells to EC50 for HIV1 3B infected in human MT4 cells; format: cell-based; conditions: read-out: Ratio CC50/EC50
In short: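 Ratio of CC50 to EC50. Both were determined in parallel by MTT in MT-4 cells, with the EC50 measured against HIV-1 IIIB cytopathic effect.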

[4] = molecular target: T1, Human immunodeficiency virus type 1 integrase; experiment: Inhibition of HIV1 integrase using 3'-biotin-labelled and 5'-digoxigenin-labelled oligonucleotide substrate incubated for 1 hr by ELISA; in short: as §1
[5] = Cytotoxicity against human MT4 cells assessed as reduction in cell viability by MTT assay; format: cell-based
In short: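 MT-4 cell viability was measured by MTT reduction, run in parallel with the antiviral assay using 5-fold serial compound dilutions. CC50 is the concentration reducing viability by 50%.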

[6] = Inhibition of recombinant HIV1 reverse transcriptase RNase H activity using calf thymus ssDNA-[3H]-RNA as template/primer incubated for 10 mins; parameters: species or system Human immunodeficiency virus 1
In short: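 Recombinant HIV-1 RT (4.5 pmol) preincubated with compound 10 min at 37 °C. Then reacted 10 min at 37 °C with [3H]-RNA/calf thymus DNA hybrid (20,000 cpm) in 50 mM Tris-HCl pH 8.0, 10 mM DTT, 6 mM MgCl2, 80 mM KCl. Stopped with cold TCA/pyrophosphate; released radioactivity taken by subtraction from undigested control.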

[7] = system: Human immunodeficiency virus 1; experiment: Antiviral activity against HIV1 3B infected in human MT4 cells at 50 to 100 times antiviral EC50 added 1 to 25 hrs post infection assessed as time required for loss of inhibition of viral replication measured at 30 hrs post infection by p24 ELISA method; format: functional
[8] = system: Human immunodeficiency virus 1; experiment: Selectivity ratio of EC50 for raltegravir resistant HIV1 harboring integrase G140S/Q148H double mutant infected in human MT4 cells to EC50 for wild type HIV1 3B infected in human MT4 cells; format: functional
In short: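 MT-4 cells were infected with 100–300 CCID₅₀ of virus stock (titrated in MT-4 cells) in the presence of 5-fold serial drug dilutions. EC₅₀ is the concentration giving 50% protection against virus-induced cytopathic effect, read by MTT reduction (MT-4/MTT assay). The value is the fold-change in EC₅₀ for each mutant strain relative to the wild-type HIV-1 strain.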

IC50 [1] [µM]	IC50 [4] [µM]	IC50 [6] [µM]	SMILES	EC50 [2] [µM]	selectivity ratio [3]	CC50 [5] [µM]	Time [7] [h]	Ratio EC50 [8]
3.36	0.7		O=C(NC1CCCCC1)C1C(=O)N(O)C(=O)c2ccccc21 (stereo unspecified)	80.2	> 3	> 250		
1.99	1.82		CCCNC(=O)C1C(=O)N(O)C(=O)c2ccccc21 (stereo unspecified)	28	4.7	131		
0.48	0.66	15.1	CCCCNC(=O)C1C(=O)N(O)C(=O)c2ccccc21 (stereo unspecified)	9.2	14	128		
8.7	8.66		CCCCN(C)C(=O)C1C(=O)N(O)C(=O)c2ccccc21 (stereo unspecified)	> 63.8		63.8		
6.67	6.65		CCCCCCCCCNC(=O)C1C(=O)N(O)C(=O)c2ccccc21 (stereo unspecified)	29	3	88.5		
0.53	0.65		CCCCCNC(=O)C1C(=O)N(O)C(=O)c2ccccc21 (stereo unspecified)	10.7	12.1	130		
			Cc1cn([C@H]2C[C@H](N=[N+]=[N-])[C@@H](CO)O2)c(=O)[nH]c1=O [ZIDOVUDINE]				4	
			C[C@@H]1CCO[C@H]2Cn3cc(C(=O)NCc4ccc(F)cc4F)c(=O)c(O)c3C(=O)N12 [DOLUTEGRAVIR]					5
4.46	4.45		CC(C)(C)NC(=O)C1C(=O)N(O)C(=O)c2ccccc21 (stereo unspecified)	> 142		142		
206	123		CCN(CC)C(=O)C1C(=O)N(O)C(=O)c2ccccc21 (stereo unspecified)	> 28		28		
3.63	1.36		O=C(NC1CCCC1)C1C(=O)N(O)C(=O)c2ccccc21 (stereo unspecified)	61.9	> 4	> 250		
			CC(C)c1nc(CN(C)C(=O)N[C@H](C(=O)N[C@@H](Cc2ccccc2)C[C@H](O)[C@H](Cc2ccccc2)NC(=O)OCc2cncs2)C(C)C)cs1 [RITONAVIR]				25	
9.13	9.05		CCCCCCCCNC(=O)C1C(=O)N(O)C(=O)c2ccccc21 (stereo unspecified)	28	3.5	98.5		
5.05	4.43		CC(C)NC(=O)C1C(=O)N(O)C(=O)c2ccccc21 (stereo unspecified)	30.2	5.4	162		
9.1	8.12		O=C(C1C(=O)N(O)C(=O)c2ccccc21)N1CCCCC1 (stereo unspecified)	> 120		120		
4	2.13		O=C(NC1CC1)C1C(=O)N(O)C(=O)c2ccccc21 (stereo unspecified)	42.7	> 6	> 250		
1.05	0.86	23.2	CCCCCCCNC(=O)C1C(=O)N(O)C(=O)c2ccccc21 (stereo unspecified)	32.5	3.4	110		
